The test system of assay [1] is P388. As to the kind of experiment: Activity against P-388 murine leukemia cells expressed as median survival time (MST treated/MST control) at a dose of 4.8 mg/kg per inj. The class given is functional, Mus musculus. The method, boiled down:
(§1)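 P-388 leukemia in vivo: 10^6 ascites cells implanted ip into female CDF1 mice. Six mice per mitosane dose, 10 saline-injected controls, and a concurrent mitomycin C group of six mice per dose. Median survival time recorded; %T/C = MST treated/MST control × 100. 30-day survivors counted. Minimum effective dose set at %T/C 125.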

Assay [2] deals with P388. Description: Activity against P-388 murine leukemia cells expressed as median survival time (MST treated/MST control) at a dose of 6.4 mg/kg per inj. The class given is functional, Mus musculus. The procedure, abridged: as §1
The test system of assay [3] is P388. As to the kind of experiment: (§2) Activity against P-388 murine leukemia cells expressed as average weight change at a dose of 12.8 mg/kg per inj. The class given is functional, Mus musculus.
For assay [4], the system named is P388. As to the kind of experiment: Activity against P-388 murine leukemia cells expressed as median survival time (MST treated/MST control) at a dose of 25.6 mg/kg per inj. The class given is functional, Mus musculus. The procedure, abridged: as §1
For assay [5], the system named is P388. Description: (§3) Activity against P-388 murine leukemia cells expressed as average weight change at a dose of 25.6 mg/kg per inj. Type of assay: functional, Mus musculus.
Assay [6] relates to P388. Description: Activity against P-388 murine leukemia cells expressed as median survival time (MST treated/MST control) at a dose of 12.8 mg/kg per inj. The class given is functional, Mus musculus. The method, boiled down: as §1
For assay [7], the system named is P388. As to the kind of experiment: (§4) Activity against P-388 murine leukemia cells expressed as average weight change at a dose of 6.4 mg/kg per inj. Type of assay: functional, Mus musculus.
In assay [8] the test system is P388. As to the kind of experiment: (§5) Activity against P-388 murine leukemia cells expressed as average weight change at a dose of 3.2 mg/kg per inj. Type of assay: functional, Mus musculus.
For assay [9], the system named is P388. Description: Activity against P-388 murine leukemia cells expressed as median survival time (MST treated/MST control) at a dose of 3.2 mg/kg per inj. The class given is functional, Mus musculus. The method, boiled down:
as §1

The subject of assay [10] is P388. Description: Activity against P-388 murine leukemia cells expressed as median survival time (MST treated/MST control) at a dose of 1.6 mg/kg per inj. The class given is functional, Mus musculus. The procedure, abridged:
as §1

The test system of assay [11] is P388. Description: Activity against P-388 murine leukemia cells expressed as average weight change at a dose of 1.6 mg/kg per inj. Type of assay: functional, Mus musculus.
Assay [12] has as its system P388. Description: Activity against P-388 murine leukemia cells at a dose of 3.2 mg/kg per inj. The class given is functional, Mus musculus. The procedure, abridged: as §1
Assay [13] concerns P388. Description: Activity against P-388 murine leukemia cells expressed as median survival time (MST treated/MST control) at a dose of 0.8 mg/kg per inj. The class given is functional, Mus musculus. The method, boiled down:
as §1

For assay [14], the system named is P388. As to the kind of experiment: Activity against P-388 murine leukemia cells expressed as average weight change at a dose of 0.8 mg/kg per inj. The class given is functional, Mus musculus.
For assay [15], the system named is P388. Description: Activity against P-388 murine leukemia cells expressed as median survival time (MST treated/MST control) at a dose of 0.2 mg/kg per inj. Type of assay: functional, Mus musculus. The procedure, abridged:
as §1

Assay [16] has as its system P388. As to the kind of experiment: Activity against P-388 murine leukemia cells expressed as median survival time (MST treated/MST control) at a dose of 0.4 mg/kg per inj. Type of assay: functional, Mus musculus. The procedure, abridged: as §1
For assay [17], the system named is P388. Description: Activity against P-388 murine leukemia cells expressed as average weight change at a dose of 0.2 mg/kg per inj. Type of assay: functional, Mus musculus.
Assay [18] deals with P388. As to the kind of experiment: Activity against P-388 murine leukemia cells expressed as average weight change at a dose of 0.4 mg/kg per inj. Type of assay: functional, Mus musculus.
The test system of assay [19] is P388. Description: Activity against P-388 murine leukemia celLS at a dose of 3.2 mg/kg per inj. Type of assay: functional, Mus musculus. The procedure, abridged:
as §1

In assay [20] the test system is P388. As to the kind of experiment: Activity against P-388 murine leukemia cells at a dose of 4.8 mg/kg per inj. The class given is functional, Mus musculus. The procedure, abridged:
as §1

Assay [21] deals with P388. Described as §2. As to conditions: Mus musculus. The class given is functional, organism-based. The method, boiled down:
(§6)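 P-388 leukemia in vivo: 10^6 ascites cells implanted ip in female CDF1 mice. Six mice per dose level; 10 saline-injected controls. A parallel group of six mice per dose received mitomycin C in the same experiment as a reference. Tested at Bristol-Myers.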

Assay [22] has as its system P388. The assay is described as §3. Type of assay: functional, organism-based. As to conditions: Mus musculus. The method, boiled down:
as §6

Assay [23] relates to P388. Described as §5. The settings on record: Mus musculus. Type of assay: functional, organism-based. The procedure, abridged:
as §6

In assay [24] the test system is P388. The description is as §4. Type of assay: functional, organism-based. The settings on record: Mus musculus. The method, boiled down:
as §6

On to `CO[C@@]12C(COC(N)=O)C3=C(C(=O)C(C)=C(NCCN4CCNCC4)C3=O)N1CC1NC12` (stereo not given in full), for which, in the assay with P388 [1], the T/C is 213%. The MST is 113 in the assay on P388 [2], 138 in the assay on P388 [4] and 125 in the assay on P388 [6]. For the same compound, the Activity with P388 [3] is listed as 1.2 g; with P388 [5] it was -0.6 g; in the assay with P388 [7], 2.1 g.

`COC1c2c(COC(=N)[O-])c3c(n2CC1N)C(=O)C(C)=C(N)C3=O.Cl.[Zn+]` (stereo not given): the Activity in the assay on P388 [8] is 2 g; in the assay on P388 [3] it was 0.4 g; in the assay on P388 [11], 0.5 g; with P388 [5] it was -0.7 g; in the assay with P388 [7], 0.7 g. Besides, the MST is reported as 139 in the assay with P388 [9]; 133 in the assay on P388 [2]; 178 in the assay on P388 [4]; 122 in the assay on P388 [10]; 144 with P388 [6]. Further, the T/C in the assay on P388 [12] amounted to 194%.

For `CO[C@@]12C(COC(N)=O)C3=C(C(=O)C(C)=C(NCCc4ccccn4)C3=O)N1CC1NC12` (stereo not given in full), the MST in the assay on P388 [13] was 138; in the assay with P388 [9], 163; in the assay with P388 [15] it was 125; in the assay with P388 [16], 125; with P388 [2] it was 213; with P388 [4] it was above 375. Besides, the MST with P388 [10] came to 163; in the assay with P388 [6], 256. For the same compound, the Activity in the assay on P388 [8] is listed as -0.9 g; in the assay with P388 [14], -0.3 g; in the assay with P388 [3], -1.8 g; in the assay with P388 [17], -0.5 g; in the assay on P388 [11] it was -0.4 g; in the assay with P388 [5], -2.7 g. The Activity in the assay with P388 [18] is on record as -0.6 g; in the assay with P388 [7], -1.1 g. This compound had a T/C in the assay on P388 [12] of 319%.

With `CO[C@@]12[C@H](COC(N)=O)C3=C(C(=O)C(C)=C(NCCc4ccccn4)C3=O)N1C[C@@H]1N[C@@H]12.Cl.Cl.[Zn+2]`, the Activity was 0.1 g in the assay with P388 [8]; -0.4 g in the assay on P388 [3]; 0.8 g with P388 [11]; -1.3 g in the assay with P388 [5]; -0.6 g with P388 [7]. The MST in the assay with P388 [9] is reported as 133; with P388 [2], 139; in the assay on P388 [4], 161; in the assay on P388 [10], 122; in the assay on P388 [6] it was 156. For the same compound, the T/C with P388 [19] is 194%.

Consider `CO[C@@]12[C@H](COC(N)=O)C3=C(C(=O)C(C)=C(NCCN4CCNCC4)C3=O)N1C[C@@H]1N[C@@H]12.Cl.Cl.[Zn+2]`, for which the T/C in the assay with P388 [1] is listed as 213%. Besides, the Activity is given as 1.2 g in the assay with P388 [3] and -0.6 g in the assay on P388 [5]. In addition, the values for the MST in the assay with P388 [4] and with P388 [6] were 100 and 90, respectively.

In the case of `COC1c2c(COC(N)=O)c3c(n2CC1N)C(=O)C(C)=C(N)C3=O.Cl` (stereo not given), the results for the MST in the assay on P388 [2], in the assay on P388 [4] and with P388 [6] were 110, 130 and 115, respectively. Further, the Activity in the assay on P388 [3] was found to be 0.4 g; with P388 [5], 0.6 g; in the assay on P388 [7] it was 1.9 g. This compound showed a T/C in the assay on P388 [20] above 165%.

Take “3-[6-(1,1-copperdichloro-1H,2H,3H,4H-pyrido[1,2-c]pyrimidin-9-ium-2-yl)-8a-methoxy-5-methyl-4,7-dioxo-(8aR)-1,1a,2,4,7,8,8a,8b-octahydroazireno[3',2':3,4]pyrrolo[1,2-a]indol-8-yl]methyloxocarboxamide”: the MST in the assay with P388 [4] (Mus musculus) was 128; in the assay on P388 [6] (Mus musculus) it was 122. Further, the figures for the av wt change with P388 [21] and in the assay on P388 [22] were 0.2 g and -1.4 g, respectively.

In the assay on P388 [1] (Mus musculus), “Platinium II Complex N7-[2-(2-Pyridyl)ethyl]mitomycin C” showed a T/C of 230%. Also, the Activity was 0.5 g in the assay with P388 [3] (Mus musculus) and -0.2 g with P388 [5] (Mus musculus). Moreover, the MST turned out to be 125 in the assay with P388 [4] (Mus musculus) and 110 with P388 [6] (Mus musculus).

For the compound “2-amino-9-(2-carbamoyloxomethyl)-1-methoxy-6-methyl-5,8-dioxo-2,3,5,8-tetrahydro-1H-pyrrolo[1,2-a]indol-7-yl(dichlorocopper)ammonium; Copper chloride”, the MST in the assay with P388 [9] (Mus musculus), in the assay on P388 [2] (Mus musculus) and with P388 [6] (Mus musculus) was 100 throughout. For the same compound, the Activity was 0.9 g in the assay with P388 [23], 0.3 g in the assay on P388 [21], -3.1 g in the assay with P388 [22] and 0.8 g with P388 [24]. The same compound came in with a T/C in the assay on P388 [12] (Mus musculus) of 100%.

What is called T/C is the ratio of treated to control.
